Compounds with a hit are over-represented: about 2.9% of the library has one in this group of screens.
SIRT5 inh – inhibitors of human sirtuin-5 desuccinylase; AID 652115; 330,000 tested, 1.1% active; inhibition, % at 15 µM; Q9NXA8; Purified SirT5, succinyl-peptide AMC, trypsin-coupled fluorescence; in the data active = inhibition above about 15%; inconclusive = no clear call, values can overlap the other calls
Target sequence (Q9NXA8 whole entry, looked up): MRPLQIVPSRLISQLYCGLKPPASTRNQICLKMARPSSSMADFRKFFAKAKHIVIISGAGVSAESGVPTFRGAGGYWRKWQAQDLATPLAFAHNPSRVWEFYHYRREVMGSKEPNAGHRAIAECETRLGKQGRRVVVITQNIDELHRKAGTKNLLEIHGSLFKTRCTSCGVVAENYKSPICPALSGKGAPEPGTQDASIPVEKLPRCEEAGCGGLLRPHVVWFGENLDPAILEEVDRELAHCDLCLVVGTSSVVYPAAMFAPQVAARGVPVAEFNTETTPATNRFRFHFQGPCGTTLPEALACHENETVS
E-sel inducer – E-selectin induction on HUVECs | P16581 | HUVEC E-selectin immunofluorescence imaging; normalized: neutral wells 0, TNF-alpha wells 100 | activation, % at 7.58 µM | 260,000 tested, 0.37% active;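 active = mean E-selectin-positive cell signal at least 10% of the positive control, reached in at least 60% of replicates, without over 20% cell loss; inconclusive = no rule given, readout overlaps actives, possibly toxicity-flagged; inactive = the rest, including those meeting only one limit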
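Test system: HUVEC; input: 3,000 HUVEC/well; measured by: immunofluorescence imaging; read-out: % PE-positive cells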
DENV2 CPE – DENV2-induced cell death inhibition; DENV2-infected cells, cytopathic effect rescue, plate reader; AID 651640; 350,000 tested, 1.7% active; CPE inhibition, % at 9.99 µM; in the data active = CPE inhibition above about 20%, passing the limit was not always enough; inconclusive = no clear call, values can overlap the other calls; tested in BHK-21 cells;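 also: 0% = median of neutral control wells and 100% = median of positive control wells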
Active calls of the source: *; ? = inconclusive; / = no result given; ! = a repeat was not active.

SMILES | SIRT5 inh | E-sel inducer | DENV2 CPE
CCC(=O)N1C[C@H](C)[C@@H](OC)CN(C)C(=O)c2cc(NC(=O)CC(F)(F)F)ccc2OC[C@H]1C | 0.4 | 0.6 | 6.4
CC(C)NC(=O)N(C)C[C@@H]1Oc2ccc(NC(=O)Cn3cnnn3)cc2C(=O)N([C@H](C)CO)C[C@@H]1C | / | 9.4 | /
CO[C@@H]1CN(C)C(=O)c2cc(NS(=O)(=O)c3ccccc3C)ccc2OC[C@@H](C)N(C)C[C@@H]1C | -8.8 | -0.2 | 3.7
Cc1cc(C)cc(NC(=S)Nc2ccccn2)c1 | 2.6 | / | /
COc1ccc2c3c([nH]c2c1)[C@H](CO)N(C(=O)CN(C)C)CC31CCN(Cc2ccccc2Cl)CC1 | 6.9 | -0.5 | 7.7
O=C(N[C@@H]1CC[C@H](CCNS(=O)(=O)c2ccc(Cl)cc2)O[C@@H]1CO)c1cnccn1 | 5.2 | -1.5 | 15.4
C[C@H]1CN([C@@H](C)CO)C(=O)c2cccc(NC(=O)Nc3ccccc3)c2O[C@H]1CN(C)S(=O)(=O)c1cccs1 | / | 0.1 | /
CCOC(=O)C1=C(C)N(C[C@@H]2CC[C@@H](Cc3ccc(-c4ccccc4)cc3)O2)C(=O)NC1c1ccc(SCc2ccco2)c([N+](=O)[O-])c1 (stereo partly drawn) | -1.9 | -0.2 | -2.6
C[C@H]1CN([C@@H](C)CO)C(=O)Cc2cc(NS(=O)(=O)c3ccc(F)cc3)ccc2O[C@@H]1CN(C)C(=O)Nc1ccccc1 | -0.4 | -0.1 | 62.4*
O=C(c1ccc2c(c1)OCO2)N1CC(=O)N2[C@@H](CO)[C@@H](c3ccc(C#CC4CCCC4)cc3)[C@@H]2C1 | 4.3 | -0.3 | 6.4
COc1ccc(NC(=O)CC2C(=O)NCCN2C(=O)c2ccc(Cl)cc2)cc1 (stereo not drawn) | -4.0 | 2.0 | -9.4
Cc1nc2sc(-c3ccccc3)nn2c(=O)c1Br | -1.6 | -0.4 | 3.0
COc1ccc(CNC(=O)c2cc3c(c(-c4cccc(-c5ccc(C#N)cc5)c4)n2)[C@H](CCO)N([S@@](=O)C(C)(C)C)C3)cc1 | 6.0 | 5.4 | -1.7
CCCNC(=O)N1[C@H](C#N)[C@H](c2ccc(-c3cccc(OC)c3)cc2)[C@H]1CO | -1.7 | -0.2 | 58.4*
CO[C@H]1CN(C)C(=O)c2cc(NC(C)=O)ccc2OC[C@H](C)N(Cc2nccs2)C[C@@H]1C | -6.4 | -0.1 | 32.1*
COc1ccc2c3c(n(C)c2c1)[C@H](CO)N(CC1CC1)CC31CN(C(=O)Nc2ccccc2)C1 | / | -0.3 | 22.7*
C[C@@H]1CN([C@H](C)CO)C(=O)c2c(c3ccccc3n2C)-c2ccccc2CO[C@@H]1CN(C)C(=O)CCC(F)(F)F | -0.8 | -1.0 | -7.0
C[C@@H]1CN([C@H](C)CO)C(=O)c2cc(NC(=O)c3ccncc3)ccc2O[C@@H]1CN(C)C(=O)Nc1ccc(C(F)(F)F)cc1 | -5.8 | 0.0 | -6.8
CN1CCCN(C(=O)c2ccc(Br)s2)CC1 | -1.1 | -1.1 | 3.0
CN1CCN(C(=O)C[C@H]2CC[C@H]3[C@@H](COC[C@H](O)CN3S(=O)(=O)c3cccc(Cl)c3)O2)CC1 | -6.5 | 0.0 | 0.5
Cc1ccc(S(=O)(=O)N2C[C@@H]3CCCC[C@@H]3[C@@H](C)[C@H]2c2cn(Cc3ccccc3)c3ncccc23)cc1 | 22.1* | 0.0 | 14.5
C[C@@H]1CCCCO[C@H](CN(C)C(=O)Nc2ccc(F)cc2)[C@@H](C)CN([C@H](C)CO)C(=O)c2cc(NC(=O)Nc3ccc(C(F)(F)F)cc3)ccc2O1 | -0.1 | 0.1 | 7.1
O=Cc1ccccc1Oc1nc(N2CCOCC2)nc(N2CCOCC2)n1 | -4.5 | / | 1.5
CC(C(=O)Nc1nnc(C2CC2)s1)N1C(=O)C2CC=CCC2C1=O (stereo not drawn) | -2.0 | -0.2 | 6.4
Cc1cc(C(=O)CN2C(=O)NC(C)(c3ccc(F)c(F)c3)C2=O)c(C)n1C1CC1 (stereo not drawn) | / | -0.2 | /
SMILES | SIRT5 inh | E-sel inducer | DENV2 CPE
CC(NC(=O)C1CCN(C(=O)[C@@H]2Cc3ccccc3CN2C(=O)OC(C)(C)C)CC1)c1ccccc1 (stereo partly drawn) | -0.8 | / | 2.3
CN(C(=O)CSc1nc2ccccc2o1)C1CCS(=O)(=O)C1 (stereo not drawn) | 16.4* | / | -7.3
C[C@H]1CN([C@@H](C)CO)C(=O)CCCn2nncc2CO[C@H]1CN(C)S(=O)(=O)c1ccc(Oc2ccccc2)cc1 | 3.3 | 2.9 | 29.6*!
Cc1ccc(S(=O)(=O)Nc2ccc3c(c2)C(=O)N([C@H](C)CO)C[C@H](C)[C@H](CN(C)CC2CC2)OCCCC[C@H](C)O3)cc1 | 3.7 | 1.3 | ?
COc1ccc(NC(=O)N(C)C[C@@H]2Oc3c(NC(=O)C4CCCCC4)cccc3C(=O)N([C@H](C)CO)C[C@H]2C)cc1 | / | -0.3 | -9.4
C[C@H]1CCCCO[C@@H](CN(C)S(=O)(=O)c2cn(C)cn2)[C@@H](C)CN([C@@H](C)CO)C(=O)c2cc(NS(=O)(=O)c3ccc(Cl)cc3)ccc2O1 | 3.6 | / | 47.3*
C[C@H]1CN([C@@H](C)CO)C(=O)Cc2cc(NC(=O)c3ccncc3)ccc2O[C@H]1CN(C)Cc1ccc(C(=O)Nc2ccccc2N)cc1 | 5.2 | ? | 58.0*
CCOC(=O)CSc1nc2cc(OCC)ccc2cc1C#N | 21.0* | / | /
C[C@H]1CN([C@@H](C)CO)C(=O)c2cc(NC(=O)CCCCCC(=O)Nc3ccccc3N)ccc2O[C@@H]1CN(C)C(=O)Nc1ccc2c(c1)OCO2 | -10.5 | 3.5 | 19.1
CN(C)C(=O)c1cccc(-c2ccccc2[C@@H]2[C@@H](CO)N(C(=O)C3CC3)[C@H]2C#N)c1 | -1.6 | 0.1 | 1.5
COc1ccccc1N1C(=NC(=O)CCC2CCCC2)SC2CS(=O)(=O)CC21 (stereo not drawn) | -3.0 | 0.1 | 8.1
O=C(C[C@H]1CC[C@@H]2[C@H](COC[C@H](O)CN2S(=O)(=O)c2cccc(Cl)c2)O1)N1CCOCC1 | -1.6 | 0.2 | 20.8*
Nc1cc(N)nc(SCCc2ccccc2)n1 | -6.6 | 0.0 | -6.1
COc1cccc(-c2cnc3c(NC(C)=O)cc(-c4cccc(NS(C)(=O)=O)c4)cn23)c1 | 5.3 | 0.2 | -3.2
CCCC#Cc1ccc([C@H]2[C@@H](CO)N3C(=O)CN(C(=O)NC4CCCC4)C[C@@H]23)cc1 | -0.1 | -0.3 | 30.6*
C[C@H]1CN([C@@H](C)CO)S(=O)(=O)c2ccc(C#Cc3ccc(F)cc3)cc2O[C@H]1CN(C)C(=O)NC1CCCCC1 | 19.8* | -2.3 | -11.5
CCC(=O)N1CCCCN2[C@H](C1)[C@H](c1ccc(-c3cccnc3)cc1)[C@@H]2CO | -2.8 | 0.5 | 37.7*
CC1CCc2nc(NC(=O)c3cc(C(C)(C)C)nn3C)sc2C1 (stereo not drawn) | -2.5 | 2.6 | 19.2
COc1ccc2c(CC(=O)OCc3nc4ccsc4c(=O)[nH]3)coc2c1 | / | -0.1 | 5.5
CN1C(=O)c2cc(NC(=O)c3cccs3)ccc2OC[C@H]2O[C@H](CC(=O)N3CCOCC3)CC[C@@H]21 | 16.7* | 0.1 | -4.3
O=C(CN1CCOCC1)NCC[C@@H]1CC[C@H](NC(=O)c2ccc3c(c2)OCO3)[C@H](CO)O1 | -1.5 | 0.0 | -12.2
CN1c2ccc(-c3cccc(F)c3)cc2[C@H]2[C@H](CCN2C(=O)Cc2cccnc2)[C@H]1CO | / | -0.5 | 113.3*
CCOC(=O)C1CCCN(CCC(=O)Nc2cc(C)cc(C)c2)C1 (stereo not drawn) | -4.7 | 6.8 | 1.0
CCC(C)N1C(=O)S/C(=C/c2ccc3c(c2)n(C)c(=O)n3C)C1=O (stereo not drawn) | -2.8 | / | 9.2
CCOC(=O)N1CCN(C(=S)NC(=O)c2cc(Br)ccc2Cl)CC1 | 2.4 | 3.6 | 4.9
O=C(CC(F)(F)F)N1C[C@@H]2[C@H](c3ccccc31)[C@@H](CO)N2Cc1cccnc1 | 2.5 | 0.5 | 13.5
Cc1noc(C)c1NC(=O)Nc1ccc2c(c1)C(=O)N([C@H](C)CO)C[C@@H](C)[C@H](CN(C)S(=O)(=O)c1ccc(F)cc1)O2 | 4.0 | 0.5 | 86.4*
Cc1coc2c(C)c3oc(=O)c(CCC(=O)NCCCN4CCCC4=O)c(C)c3cc12 | / | / | 0.2
C[C@H](CO)N1C[C@H](C)[C@H](CN(C)S(=O)(=O)c2ccccc2)Oc2c(NC(=O)C3CC3)cccc2C1=O | -4.2 | 0.1 | ?
